pIC50: −log10 of the molar value. Active and inactive are the calls of the source. The rule behind the calls is not given here.
Assays:
Histone deacetylase 3 = Histone deacetylase 3 (Homo sapiens, UniProt O15379); experiment: Inhibition of recombinant full length human HDAC3 expressed in SF9 baculovirus using FAM- labelled acetylated peptide as substrate measured by Electrophoretic mobility shift assay
Histone deacetylase 7 = molecular target: T1, Histone deacetylase 7 (Homo sapiens, UniProt Q8WUI4); experiment: Inhibition of recombinant full length human HDAC7 expressed in SF9 baculovirus using FAM- labelled acetylated peptide as substrate measured by Electrophoretic mobility shift assay
T1 sequence (Q8WUI4 whole entry): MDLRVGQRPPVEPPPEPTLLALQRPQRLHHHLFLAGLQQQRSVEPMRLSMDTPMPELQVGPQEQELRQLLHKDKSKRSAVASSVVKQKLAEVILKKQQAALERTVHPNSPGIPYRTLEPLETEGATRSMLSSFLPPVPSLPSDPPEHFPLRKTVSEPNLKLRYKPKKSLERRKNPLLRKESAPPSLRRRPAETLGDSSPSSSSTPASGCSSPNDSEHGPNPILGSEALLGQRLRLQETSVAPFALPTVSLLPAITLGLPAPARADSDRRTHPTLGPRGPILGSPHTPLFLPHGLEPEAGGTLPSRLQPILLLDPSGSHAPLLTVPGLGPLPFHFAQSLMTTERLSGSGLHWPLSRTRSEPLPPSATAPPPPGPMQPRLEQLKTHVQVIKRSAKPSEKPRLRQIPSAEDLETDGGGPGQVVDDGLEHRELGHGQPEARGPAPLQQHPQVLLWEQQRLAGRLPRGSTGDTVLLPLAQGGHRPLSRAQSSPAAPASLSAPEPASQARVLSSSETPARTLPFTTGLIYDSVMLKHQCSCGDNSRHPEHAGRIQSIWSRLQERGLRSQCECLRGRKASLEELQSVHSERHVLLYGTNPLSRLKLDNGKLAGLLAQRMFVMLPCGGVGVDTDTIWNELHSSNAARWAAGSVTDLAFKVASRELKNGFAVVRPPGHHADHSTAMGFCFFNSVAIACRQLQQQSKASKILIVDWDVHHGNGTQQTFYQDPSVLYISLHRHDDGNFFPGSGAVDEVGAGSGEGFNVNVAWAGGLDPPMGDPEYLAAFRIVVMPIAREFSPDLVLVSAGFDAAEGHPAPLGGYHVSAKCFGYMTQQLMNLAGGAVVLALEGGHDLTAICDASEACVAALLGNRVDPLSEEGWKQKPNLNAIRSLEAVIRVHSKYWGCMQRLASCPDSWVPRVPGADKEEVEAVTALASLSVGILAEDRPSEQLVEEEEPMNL

[1] = Selectivity ratio of IC50 for full length recombinant human HDAC3 to IC50 for full length recombinant human HDAC6
[2] = molecular target: T2, Protein deacetylase HDAC6 (Homo sapiens) (UniProt Q9UBN7); experiment: Inhibition of HDAC6 in human MV4-11 cells assessed as increase in acetylation of alpha tubulin at 0.5 uM measured after 6 hrs by Western blot assay relative to histone H3 acetylation; assay type: cell-based
T2 sequence (whole entry): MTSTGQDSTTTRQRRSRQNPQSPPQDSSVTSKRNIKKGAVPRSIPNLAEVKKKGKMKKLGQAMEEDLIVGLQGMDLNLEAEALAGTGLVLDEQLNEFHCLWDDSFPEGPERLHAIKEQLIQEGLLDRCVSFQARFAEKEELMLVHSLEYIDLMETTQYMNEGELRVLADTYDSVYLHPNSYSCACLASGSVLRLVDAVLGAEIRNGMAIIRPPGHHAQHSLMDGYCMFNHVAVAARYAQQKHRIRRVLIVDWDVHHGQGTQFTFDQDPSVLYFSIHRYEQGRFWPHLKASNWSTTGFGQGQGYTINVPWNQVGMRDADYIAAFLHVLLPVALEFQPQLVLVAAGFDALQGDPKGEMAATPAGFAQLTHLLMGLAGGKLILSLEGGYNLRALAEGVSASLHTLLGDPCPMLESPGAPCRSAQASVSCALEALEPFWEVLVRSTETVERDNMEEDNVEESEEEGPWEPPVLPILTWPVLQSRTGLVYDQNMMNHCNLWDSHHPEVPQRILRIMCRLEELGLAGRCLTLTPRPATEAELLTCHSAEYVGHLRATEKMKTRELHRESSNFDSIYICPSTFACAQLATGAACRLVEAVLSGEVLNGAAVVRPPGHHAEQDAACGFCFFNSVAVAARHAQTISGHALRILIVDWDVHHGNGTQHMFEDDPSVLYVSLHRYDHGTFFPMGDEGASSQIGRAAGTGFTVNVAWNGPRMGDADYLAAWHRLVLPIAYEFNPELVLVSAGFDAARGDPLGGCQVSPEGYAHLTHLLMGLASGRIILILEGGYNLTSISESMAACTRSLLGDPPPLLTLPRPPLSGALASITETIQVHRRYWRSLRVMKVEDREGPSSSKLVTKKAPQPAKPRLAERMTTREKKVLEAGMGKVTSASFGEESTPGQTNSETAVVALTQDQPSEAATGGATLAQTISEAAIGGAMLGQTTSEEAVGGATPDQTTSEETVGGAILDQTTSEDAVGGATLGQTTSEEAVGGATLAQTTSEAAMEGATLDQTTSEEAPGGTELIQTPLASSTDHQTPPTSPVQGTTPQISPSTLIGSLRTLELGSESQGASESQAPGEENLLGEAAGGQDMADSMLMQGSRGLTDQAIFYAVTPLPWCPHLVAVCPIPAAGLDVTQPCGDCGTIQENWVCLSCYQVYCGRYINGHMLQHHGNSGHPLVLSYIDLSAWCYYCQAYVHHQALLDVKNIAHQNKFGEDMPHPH
In short: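 MV4-11 cells were exposed to a range of concentrations for 6 h. Protein extracts were run on SDS-PAGE and immunoblotted for acetylated α-tubulin, acetylated histone H3 and acetylated histone H4, with HSC70 as the loading reference. A representative blot of three independent experiments is shown.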

MV4-11 = experiment: Induction of apoptosis in human MV4-11 cells assessed as late apoptotic cells at 0.25 microM measured after 18 hrs by Annexin V/Propidium iodide stain based Flow cytometry assay (reference value: 4.91%); assay type: functional
Fibroblast = experiment: Cytotoxicity against pooled human fibroblasts measured after 72 hrs by spectrophotometer method; assay type: cell-based
[3] = Glutathione reactivity at pH 7.4 assessed as compound remaining measured by LC-MS/MS method; assay type: physicochemical
[4] = Glutathione reactivity at pH 7.4 assessed as compound remaining measured after 30 mins by LC-MS/MS method; assay type: physicochemical; details: glutathione solution, read-out: Stabilty
[5] = Apparent permeability across apical to basolateral side in human Caco2 cells measured after 2 hrs by LC-MS/MS method; assay type: ADME, cell-based; details: Caco-2
In short: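 Bidirectional Caco-2 permeability was measured as Papp in the apical-to-basolateral and basolateral-to-apical directions. The efflux ratio was calculated from the two directional Papp values.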

[6] = AUC (infinity) in CD1 mouse at 20 mg/kg, ip measured after 24 hrs by LC/MS/MS method; assay type: ADME, organism-based; set-up: route intraperitoneal, dose 20 mg/kg, time 24 hrs; details: in vivo
[7] = molecular target: Class 1 histone deacetylase (Homo sapiens) (UniProt Q13547+O15379+Q92769+Q9BY41); experiment: Inhibition of HDAC class 1 in human HeLa cells assessed as acetylated H3 histone at 0.1 uM measured after 6 hrs by Immunofluorescent assay
Class 1 histone deacetylase (Homo sapiens), sequence (O15379 whole entry, looked up): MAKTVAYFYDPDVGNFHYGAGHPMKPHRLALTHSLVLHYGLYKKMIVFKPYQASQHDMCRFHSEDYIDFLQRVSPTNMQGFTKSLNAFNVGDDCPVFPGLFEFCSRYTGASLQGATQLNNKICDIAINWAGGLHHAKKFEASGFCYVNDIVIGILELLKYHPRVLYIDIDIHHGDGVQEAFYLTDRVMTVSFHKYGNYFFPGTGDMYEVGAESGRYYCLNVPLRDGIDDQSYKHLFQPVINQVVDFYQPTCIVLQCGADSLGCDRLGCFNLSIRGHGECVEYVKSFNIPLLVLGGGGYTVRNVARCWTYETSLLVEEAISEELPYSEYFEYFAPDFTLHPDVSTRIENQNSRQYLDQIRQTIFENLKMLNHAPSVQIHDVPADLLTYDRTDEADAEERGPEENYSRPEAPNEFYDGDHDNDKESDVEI
Class 1 histone deacetylase (Homo sapiens), sequence (Q13547 whole entry, looked up): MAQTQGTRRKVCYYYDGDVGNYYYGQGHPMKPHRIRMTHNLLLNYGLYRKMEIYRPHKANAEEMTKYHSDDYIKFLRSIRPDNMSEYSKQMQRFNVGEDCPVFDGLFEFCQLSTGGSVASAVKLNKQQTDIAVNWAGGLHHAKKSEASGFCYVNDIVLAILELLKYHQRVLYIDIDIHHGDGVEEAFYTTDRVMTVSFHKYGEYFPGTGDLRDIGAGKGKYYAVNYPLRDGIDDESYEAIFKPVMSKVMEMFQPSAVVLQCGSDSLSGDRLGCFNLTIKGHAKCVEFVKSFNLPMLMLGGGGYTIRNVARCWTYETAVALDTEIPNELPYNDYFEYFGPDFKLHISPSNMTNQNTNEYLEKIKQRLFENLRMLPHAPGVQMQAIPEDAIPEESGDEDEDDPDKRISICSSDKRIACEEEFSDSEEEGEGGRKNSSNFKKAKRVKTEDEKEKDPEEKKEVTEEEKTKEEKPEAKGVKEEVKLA
Class 1 histone deacetylase (Homo sapiens), sequence (Q92769 whole entry, looked up): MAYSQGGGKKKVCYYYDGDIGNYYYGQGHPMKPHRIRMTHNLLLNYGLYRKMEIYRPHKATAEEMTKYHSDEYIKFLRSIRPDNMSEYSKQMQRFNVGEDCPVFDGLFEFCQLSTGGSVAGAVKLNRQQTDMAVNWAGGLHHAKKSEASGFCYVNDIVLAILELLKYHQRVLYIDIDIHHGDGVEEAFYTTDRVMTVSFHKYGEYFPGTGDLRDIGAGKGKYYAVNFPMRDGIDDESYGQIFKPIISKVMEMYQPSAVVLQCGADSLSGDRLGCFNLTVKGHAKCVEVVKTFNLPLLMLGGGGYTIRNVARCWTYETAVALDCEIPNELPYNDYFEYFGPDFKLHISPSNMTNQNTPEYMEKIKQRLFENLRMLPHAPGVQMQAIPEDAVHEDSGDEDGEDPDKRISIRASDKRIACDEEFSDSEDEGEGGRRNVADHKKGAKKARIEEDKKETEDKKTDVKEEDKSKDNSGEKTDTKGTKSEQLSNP
Class 1 histone deacetylase (Homo sapiens), sequence (Q9BY41 whole entry, looked up): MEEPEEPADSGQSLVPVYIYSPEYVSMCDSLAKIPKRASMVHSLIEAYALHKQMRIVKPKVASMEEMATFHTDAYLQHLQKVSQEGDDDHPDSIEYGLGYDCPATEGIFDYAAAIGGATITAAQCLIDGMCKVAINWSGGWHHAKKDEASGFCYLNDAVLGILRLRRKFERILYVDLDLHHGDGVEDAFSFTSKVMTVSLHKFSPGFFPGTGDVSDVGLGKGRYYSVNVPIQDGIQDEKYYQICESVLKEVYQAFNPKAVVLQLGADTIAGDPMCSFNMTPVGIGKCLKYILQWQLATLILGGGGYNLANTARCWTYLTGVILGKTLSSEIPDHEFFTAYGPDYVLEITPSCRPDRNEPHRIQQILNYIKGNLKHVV

Histone deacetylase 3, sequence (O15379 whole entry): as the sequence (O15379 whole entry, looked up) above

- pIC50 (Histone deacetylase 3): 6.67
- pIC50 (Histone deacetylase 7): < 6.00
- Ratio IC50 [1]: 36.3
- inhibition [2]: Active
- Stabilty [3]: 100%
- remaining at 0.5 h [4]: 96.4%
- Papp A→B at 2 h [5]: 1.33 ×10⁻⁶ cm/s
- AUC(0-inf) [6]: 219 ng·h/mL
- inhibition [7]: inactive
SMILES: O=C(NO)c1ccc(CNC(=O)c2c(F)c(F)c(F)c(F)c2F)cc1
- Activity (MV4-11): 5.13%
- pIC50 (Fibroblast): 4.84
